Screens: PubChem BioAssay, The Scripps Research Institute Molecular Screening Center
Sampled rows, rich in hits. Any-hit rate of the full collection: about 2.5%.
TDP2 inh – TDP2 (human) inhibition, absorbance primary screen; O95551; recombinant TDP2, T5PNP hydrolysis, p-nitrophenol absorbance 415 nm; inhibition, % at 12.8 µM; 370,000 tested, 0.34% active; AID 720702;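 active = inhibition above the mean of all tested compounds plus 3 SD, set per campaign, cut at about 25% in these data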
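Incubation: 2 h at 37 °C; Test system: recombinant human TDP2; Quantity: enzyme 120 nM; Read-out basis: percent inhibition; Medium: 50 mM Tris-HCl pH 7.5 with Mg2+, KCl, DTT, BSA; Repeats: single replicate; Compound: 12.8 µM single point, 1% DMSO; Signal: epi absorbance; Reagent: 5 mM T5PNP chromogenic substrate; Benchmarks: no-enzyme high, DMSO-plus-enzyme low.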
PRMT1 FP inh – PRMT1 (human) inhibition, primary screen; inhibition, % at 2.79 µM; Q99873; AID 652257; 370,000 tested, 1.3% active; recombinant PRMT1, activity-based probe fluorescence polarization;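 active = inhibition above about 21% made by adding two undisclosed values, limit read from the data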
Target sequence (Q99873 whole entry, looked up): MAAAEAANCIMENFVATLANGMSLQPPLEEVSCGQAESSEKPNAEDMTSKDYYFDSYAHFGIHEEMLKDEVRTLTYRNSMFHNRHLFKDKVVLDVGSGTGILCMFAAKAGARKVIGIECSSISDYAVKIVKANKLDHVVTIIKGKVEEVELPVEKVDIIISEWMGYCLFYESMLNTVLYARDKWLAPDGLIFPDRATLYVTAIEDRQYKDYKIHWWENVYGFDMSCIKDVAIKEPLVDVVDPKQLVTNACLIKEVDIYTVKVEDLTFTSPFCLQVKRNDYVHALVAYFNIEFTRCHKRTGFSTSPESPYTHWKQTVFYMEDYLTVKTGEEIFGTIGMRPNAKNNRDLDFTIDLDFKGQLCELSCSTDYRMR
Fh CTSL1 inh – blocks F. hepatica cathepsin L1 in PFM18AAP counter-screen. recombinant F. hepatica cathepsin L1, Z-Leu-Arg-MCA fluorescence. AID 1906. 300,000 tested, 0.49% active. inhibition, % at 5.96 µM;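 active = inhibition above the mean of all tested compounds plus 3 SD, set per screening campaign, cut at about 17% in these data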
GSTO1 inh – counter-screen for RBBP9 inhibitors: inhibitors of human GSTO1. recombinant GSTO1, activity-based probe fluorescence polarization. AID 1974. 300,000 tested, 1.1% active. inhibition, % at 5.96 µM. P78417;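 active = inhibition above the campaign mean inhibition plus 3 SD, cut at about 35% in these data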
Target sequence (P78417 whole entry, looked up): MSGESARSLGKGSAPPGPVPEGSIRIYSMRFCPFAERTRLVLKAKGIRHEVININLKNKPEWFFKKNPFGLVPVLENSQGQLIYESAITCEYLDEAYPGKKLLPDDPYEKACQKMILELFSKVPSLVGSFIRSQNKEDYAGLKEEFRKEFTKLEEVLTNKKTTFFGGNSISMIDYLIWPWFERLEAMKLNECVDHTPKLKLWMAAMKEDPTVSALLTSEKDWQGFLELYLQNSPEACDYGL
PAD4 FP inh – PAD4 (human) enzyme inhibition | Q9UM07 | recombinant PAD4, RCA probe fluorescence polarization | inhibition, % at 6.36 µM | 330,000 tested, 0.41% active;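 active = percent inhibition above a cutoff equal to the mean of all tested compounds plus 3 SD, cut at about 15% in these data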
PRMT1 confirm – PRMT1 (human) inhibition, FP confirmation. shares compounds with PRMT1 FP inh. recombinant His-PRMT1, activity-based probe fluorescence polarization. inhibition, % at 2.79 µM. 3,300 tested, 42% active;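 active = mean inhibition across replicates above the hit cutoff derived for the earlier primary screen, cut at about 22% in these data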
A number is an active result.

Screening CCCOc1ccc(C(=O)N2CCC(Oc3cccnc3)CC2)cc1 returned TDP2 inh inactive and PRMT1 FP inh inactive.
For COc1ccc(S[C@]2(C(=O)N3CCCC3)CC(=O)N[C@@H]2c2ccc(OC)cc2)cc1 the results were TDP2 inh inactive and PRMT1 FP inh inactive.
`CCOC(=O)N1CCN(C(=O)C[C@H]2C[C@@]3(C(=O)OC)C(=C[C@H](C(C)C)O[C@@H]3C3CC3)N(Cc3ccc(Cl)cc3Cl)C2=O)CC1` gave TDP2 inh inactive and PRMT1 FP inh inactive.
Cc1ccc2c(c1)Sc1c(ccc3ccccc13)N2 was read as TDP2 inh inactive, PRMT1 FP inh 26, Fh CTSL1 inh inactive, GSTO1 inh inactive, PAD4 FP inh inactive and PRMT1 confirm inactive.
`COC(=O)[C@]1(C#N)CC(=O)N(C)[C@@H]1c1ccccc1` gave TDP2 inh inactive and PRMT1 FP inh inactive.
Screening COc1ccc([N+](=O)[O-])cc1NC(=O)/C=C/C(=O)O returned TDP2 inh inactive, PRMT1 FP inh inactive, Fh CTSL1 inh inactive, GSTO1 inh inactive and PAD4 FP inh inactive.
For Cc1cc(C)c(C(=O)COc2cccnc2[N+](=O)[O-])cc1C the results were TDP2 inh inactive, PRMT1 FP inh 37.5, Fh CTSL1 inh inactive, GSTO1 inh inactive, PAD4 FP inh inactive and PRMT1 confirm 50.7.
Screening CC(=O)OCCn1c2nc(=O)[nH]c(=O)c-2nc2cc(C)c(C)cc21 returned TDP2 inh inactive, PRMT1 FP inh 159 and PRMT1 confirm 150.
Screening CC(=O)N1c2ccc(S(=O)(=O)NCCC(=O)Nc3ccc(C)c(Cl)c3)cc2CC1C (centres undefined) returned TDP2 inh inactive, PRMT1 FP inh inactive, Fh CTSL1 inh inactive, GSTO1 inh inactive and PAD4 FP inh inactive.
Brc1ccccc1Cn1nnc(-c2ccc(N3CCOCC3)cc2)n1 was read as TDP2 inh inactive and PRMT1 FP inh inactive.
Screening Cc1ccc(C(=O)Nc2nc(-c3ccco3)c(-c3ccco3)s2)o1 returned TDP2 inh inactive, PRMT1 FP inh 38 and PRMT1 confirm 29.
CCOc1ccc(C2C(C(=O)Nc3ccccc3)=C(C)N=c3s/c(=C/c4cccc(OCC(=O)O)c4)c(=O)n32)cc1 (centres undefined) was read as TDP2 inh inactive, PRMT1 FP inh 25, Fh CTSL1 inh inactive, GSTO1 inh inactive, PAD4 FP inh inactive and PRMT1 confirm inactive.
`COC(=O)[C@]12C[C@H](CC(=O)NCCC(C)C)C(=O)N(Cc3cccc4ccccc34)C1=C[C@H](C(C)C)O[C@@H]2C1CC1` gave TDP2 inh inactive and PRMT1 FP inh inactive.
For COC(=O)C1CN(Cc2cn(Cc3ccc(C)cc3)nn2)CCS(=O)(=O)N1Cc1ccc(C)cc1 (centres undefined) the results were TDP2 inh inactive and PRMT1 FP inh inactive.
CCOC(=O)[C@@]12CCCC3=C1N(CCC3)C(=O)[C@H]2CC(=O)NCc1cccs1 was read as TDP2 inh inactive and PRMT1 FP inh inactive.
`N#C/C(=C\c1ccc(N2CCOCC2)o1)c1nc2ccccc2[nH]1` gave TDP2 inh inactive, PRMT1 FP inh 58, Fh CTSL1 inh inactive, GSTO1 inh inactive, PAD4 FP inh inactive and PRMT1 confirm inactive.
CC(C)(C)n1nnnc1C(c1ccccc1)N1CCN(c2ccccc2)CC1 (centres undefined) was read as TDP2 inh inactive and PRMT1 FP inh inactive.
For Cc1ccc(NC(=O)c2ccc(Cl)c(N3C(=O)C=CC3=O)c2)cc1 the results were TDP2 inh inactive, PRMT1 FP inh 92, Fh CTSL1 inh inactive, GSTO1 inh inactive, PAD4 FP inh inactive and PRMT1 confirm 89.
`COc1ccc(CN2CN3Cc4ccc(C)cc4C3CS2(=O)=O)cc1` (centres undefined) gave TDP2 inh inactive and PRMT1 FP inh inactive.
Cc1ccc(/C=C/C(=O)Nc2ccc(S(N)(=O)=O)cc2)o1 was read as TDP2 inh inactive, PRMT1 FP inh 76, Fh CTSL1 inh inactive, GSTO1 inh inactive, PAD4 FP inh inactive and PRMT1 confirm 81.
O=C1c2ccccc2C(=O)N1SC1CCCCC1 was read as TDP2 inh inactive, PRMT1 FP inh 63, Fh CTSL1 inh inactive, GSTO1 inh inactive, PAD4 FP inh inactive and PRMT1 confirm 73.
Screening COc1cc2c(cc1OC)CN(C(=O)CSc1ccccc1C)CC2 returned TDP2 inh inactive, PRMT1 FP inh 33, PAD4 FP inh inactive and PRMT1 confirm inactive.
For Cc1ccc(SCC(=O)OCC(=O)NCc2cccs2)cc1 the results were TDP2 inh inactive, PRMT1 FP inh inactive, Fh CTSL1 inh inactive, GSTO1 inh inactive and PAD4 FP inh inactive.
N#CC(=C1C=CC(=NO)C(Cl)=C1)c1ccc(Cl)cc1 was read as TDP2 inh inactive and PRMT1 FP inh inactive.
`O=C(NCc1ccc(Cl)cc1)OCCN1C(=O)CCC12CCC(c1ccccc1)CC2` (centres undefined) gave TDP2 inh inactive and PRMT1 FP inh inactive.
`COC(=O)COc1ccc(C2Nc3c(Cl)ccc(C(=O)O)c3C3C=CCC32)cc1` (centres undefined) gave TDP2 inh inactive, PRMT1 FP inh 69, Fh CTSL1 inh inactive, GSTO1 inh inactive, PAD4 FP inh inactive and PRMT1 confirm 29.
For O=C(Nc1nc2ncccn2c1-c1ccc(F)c(F)c1)C1CC1 the results were TDP2 inh inactive and PRMT1 FP inh inactive.
`CN(C)[C@H]1CCN(c2ccc3c(c2)OCCCN(C2CC2)S3(=O)=O)C1` gave TDP2 inh inactive and PRMT1 FP inh inactive.
Screening CCN(CC)c1ccc(SS(=O)(=O)O)cc1 returned TDP2 inh inactive, PRMT1 FP inh 75, Fh CTSL1 inh inactive, GSTO1 inh inactive, PAD4 FP inh inactive and PRMT1 confirm 83.
CCOC(=O)N1C(=O)C[C@](Sc2ccc(OC)cc2)(C(=O)N2CCN(C(C)=O)CC2)[C@H]1c1ccc(OC)cc1 was read as TDP2 inh inactive, PRMT1 FP inh 54 and PRMT1 confirm 46.
CCNc1nc(SCC(N)=O)nc2sc3c(c12)CCN(C)C3 was read as TDP2 inh inactive, PRMT1 FP inh 61 and PRMT1 confirm inactive.
`COc1ccc(/C=C(\C#N)C(=O)Nc2cccc3ncccc23)cc1OC` gave TDP2 inh inactive, PRMT1 FP inh inactive, Fh CTSL1 inh inactive, GSTO1 inh inactive and PAD4 FP inh inactive.
